In article PMC2871064 (Cancer research, 2010):
Where two headings read alike, the source gives them in different places.

Legend:
A375 xenografts = assay: Tissue distribution in mice bearing A375 xenografts; type: in vivo, NCr^nu/nu mice; settings: A375 xenograft mice; for Tissue distribution: Blood: tail vein
Method in brief: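 Male athymic NCr nu/nu mice received 0.25 mL of cells (8 × 10⁶/mL in 1:1 D-PBS-glucose-pyruvate/Matrigel) into the right hind flank. Tumours were used at 100–500 mm³ (~21 days). Tail-vein bolus of ~74 KBq tracer in 0.05 mL; n = 5 per time point. Mice were killed by CO₂ at 1, 4 and 24 h. Organs and tumour were weighed wet and gamma-counted; results are %ID/g, mean ± SD.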

SK-MEL-3 tumors = assay: Effect of [^131I]MIP-1145 on SK-MEL-3 tumor growth and survival; type: in vivo, athymic nude mice; settings: multiple doses, 25 MBq or 2.5 GBq/m^2
[1] = Pharmacokinetics and gamma camera imaging in cynomolgus monkeys; type: in vivo
Method in brief: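 Four cynomolgus monkeys (2 female, 2 male), Telazol-anaesthetised, received 185 MBq radiotracer iv without thyroid blockade. Serial anterior/posterior gamma-camera imaging was performed. Blood was drawn at 5, 30, 60, 120 and 360 min and at 24, 48 and 72 h. Urine was pooled over 0–6, 6–24, 24–48 and 48–72 h. Analysis was non-compartmental, with CL = dose/AUC and Vss = MRT × CL.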

[2] = Projected human dosimetry extrapolated from cynomolgus monkey scintigraphy; type: in vivo, cynomolgus monkeys
Method in brief: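 Regions of interest (total body, lung, kidney, thyroid, eye) were drawn on anterior/posterior monkey images at each time point. Uptake was normalised to % total body dose, with the first pre-voiding image set as 100%. Time integrals went into OLINDA/EXM: adult male phantom, 4.8 h bladder voiding interval, unit-density sphere model for eye. The intestine margin is referenced to a 45 Gy limit at 4.7 GBq/70 kg.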

[3] = Monte Carlo simulation of radiation dose to human eye substructures; settings: human projection
B16F10 xenografts = settings: cited from earlier work
[4] = both, cynomolgus monkey, blood, iv, 185 MBq
[5] = at anticipated human dose 4.7 GBq/70 kg patient
[6] = extrapolated from cynomolgus monkeys

Q: With CCN(CC)CCNC(=O)c1cc(I)c(NC(=O)c2ccc(F)cc2)cc1OC [[^131I]MIP-1145, N-(2-diethylamino-ethyl)-4-(4-fluoro-benzamido)-5-iodo-2-methoxy-benzamide] as the molecule, how does the “Tissue distribution: Large Intestine” value (A375 xenografts; 4 hours) read?
A: Its value is 13.81 ± 5.14 %ID/g.

Q: What about the “Tissue distribution: Liver” value (A375 xenografts; 4 hours) of the same molecule?
A: The value was 4.30 ± 0.45 %ID/g.

Q: What about the “Tissue distribution: Lungs” value (A375 xenografts; 4 hours) of the same molecule?
A: The value was 7.24 ± 1.31 %ID/g.

Q: What about the “Tissue distribution: Skeletal Muscle” value (A375 xenografts; 4 hours) of the same molecule?
A: Its value is 0.58 ± 0.12 %ID/g.

Q: And the “Tissue distribution: Small Intestine” value (A375 xenografts; 4 hours)?
A: Its value is 12.44 ± 2.02 %ID/g.

Q: What about the “Tissue distribution: Spleen” value (A375 xenografts; 4 hours) of the same molecule?
A: Its value is 2.57 ± 0.51 %ID/g.

Q: And the “Tissue distribution: Stomach” value (A375 xenografts; 4 hours)?
A: Its value is 4.57 ± 1.77 %ID/g.

Q: And the “Tissue distribution: Testes” value (A375 xenografts; 4 hours)?
A: Its value is 0.90 ± 0.13 %ID/g.

Q: And the “Tissue distribution: Tumor” value (A375 xenografts; 4 hours)?
A: The value was 1.19 ± 0.07 %ID/g.

Q: What about the “Tissue distribution: Blood” value (A375 xenografts; 4 hours post-injection) of the same molecule?
A: The value was 0.26 ± 0.04 %ID/g.

Q: And the “Tissue distribution: Adipose” value (A375 xenografts; 24 hours)?
A: The value was 0.13 ± 0.12 %ID/g.

Q: And the “Tissue distribution: Bone” value (A375 xenografts; 24 hours)?
A: The value was 0.03 ± 0.02 %ID/g.

Q: And the “Tissue distribution: Brain” value (A375 xenografts; 24 hours)?
A: Its value is 0.01 ± 0.00 %ID/g.

Q: What about the “Tissue distribution: Heart” value (A375 xenografts; 24 hours) of the same molecule?
A: Its value is 0.02 ± 0.02 %ID/g.

Q: And the “Tissue distribution: Kidneys” value (A375 xenografts; 24 hours)?
A: The value was 0.21 ± 0.08 %ID/g.

Q: And the “Tissue distribution: Large Intestine” value (A375 xenografts; 24 hours)?
A: The value was 1.35 ± 0.36 %ID/g.

Q: And the “Tissue distribution: Liver” value (A375 xenografts; 24 hours)?
A: The value was 0.32 ± 0.06 %ID/g.

Q: What about the “Tissue distribution: Lungs” value (A375 xenografts; 24 hours) of the same molecule?
A: Its value is 0.37 ± 0.15 %ID/g.

Q: What about the “Tissue distribution: Skeletal Muscle” value (A375 xenografts; 24 hours) of the same molecule?
A: The value was 0.02 ± 0.01 %ID/g.

Q: What about the “Tissue distribution: Small Intestine” value (A375 xenografts; 24 hours) of the same molecule?
A: The value was 0.59 ± 0.24 %ID/g.

Q: And the “Tissue distribution: Spleen” value (A375 xenografts; 24 hours)?
A: Its value is 0.15 ± 0.20 %ID/g.

Q: What about the “Tissue distribution: Stomach” value (A375 xenografts; 24 hours) of the same molecule?
A: Its value is 0.67 ± 0.27 %ID/g.

Q: And the “Tissue distribution: Testes” value (A375 xenografts; 24 hours)?
A: Its value is 0.16 ± 0.05 %ID/g.

Q: And the “Tissue distribution: Tumor” value (A375 xenografts; 24 hours)?
A: Its value is 0.04 ± 0.02 %ID/g.

Q: And the “Tissue distribution: Blood” value (A375 xenografts; 24 hours post-injection)?
A: The value was 0.04 ± 0.02 %ID/g.

Q: And the Duration of response (SK-MEL-3 tumors)?
A: The Duration of response was “over 125 days”.

Q: What about the MRT [1, 4] of the same molecule?
A: The MRT was 47 ± 5 h.

Q: And the Vd [1, 4]?
A: Its Vd is 19 ± 3 L.

Q: And the clearance [1, 4]?
A: The clearance was 6.67 mL/min.

Q: And the “Injected dose recovered in the urine” value ([1]; cynomolgus monkeys, by 72 hours post-injection)?
A: The value was 28%.

Q: What about the “Margin of lower large intestine dose below the allowable exposure limit of 45 Gy” value [2, 5] of the same molecule?
A: Its value is 3.3 times.

Q: What about the “Radiation absorbed dose to the lower large intestine” value [2, 5] of the same molecule?
A: Its value is 13.3 Gy.

Q: And the “Radiation dose to the eye” value [2, 5]?
A: Its value is 6.1 Gy.

Q: And the “Effective Dose” value [2, 6]?
A: The value was 1.40E+00 ± 6.30E-01 mGy/MBq.

Q: What about the “Effective Dose Equivalent” value [2, 6] of the same molecule?
A: The value was 9.20E-01 ± 3.70E-01 mGy/MBq.

Q: What about the “Projected human organ radiation absorbed dose: Brain” value [2, 6] of the same molecule?
A: Its value is 7.00E-02 ± 1.50E-02 mGy/MBq.

Q: And the “Projected human organ radiation absorbed dose: Breasts” value [2, 6]?
A: Its value is 6.40E-02 ± 1.40E-02 mGy/MBq.

Q: And the “Projected human organ radiation absorbed dose: Eyes” value [2, 6]?
A: Its value is 1.30E+00 ± 6.70E-01 mGy/MBq.

Q: And the “Projected human organ radiation absorbed dose: Gallbladder Wall” value [2, 6]?
A: Its value is 1.20E-01 ± 1.90E-02 mGy/MBq.

Q: What about the “Projected human organ radiation absorbed dose: Heart Wall” value [2, 6] of the same molecule?
A: The value was 8.00E-02 ± 1.80E-02 mGy/MBq.

Q: What about the “Projected human organ radiation absorbed dose: Kidneys” value [2, 6] of the same molecule?
A: The value was 1.10E-01 ± 7.70E-02 mGy/MBq.

Q: What about the “Projected human organ radiation absorbed dose: Liver” value [2, 6] of the same molecule?
A: The value was 8.60E-02 ± 1.70E-02 mGy/MBq.

Q: What about the “Projected human organ radiation absorbed dose: Lungs” value [2, 6] of the same molecule?
A: The value was 6.70E-02 ± 2.00E-02 mGy/MBq.

Q: And the “Projected human organ radiation absorbed dose: Muscle” value [2, 6]?
A: Its value is 8.80E-02 ± 1.60E-02 mGy/MBq.

Q: What about the “Projected human organ radiation absorbed dose: Osteogenic Cells” value [2, 6] of the same molecule?
A: The value was 1.60E-01 ± 3.30E-02 mGy/MBq.

Q: And the “Projected human organ radiation absorbed dose: Ovaries” value [2, 6]?
A: Its value is 2.00E-01 ± 1.90E-02 mGy/MBq.

Q: And the “Projected human organ radiation absorbed dose: Pancreas” value [2, 6]?
A: The value was 9.20E-02 ± 1.90E-02 mGy/MBq.

Q: What about the “Projected human organ radiation absorbed dose: Red Marrow” value [2, 6] of the same molecule?
A: The value was 8.70E-02 ± 1.40E-02 mGy/MBq.

Q: And the “Projected human organ radiation absorbed dose: Skin” value [2, 6]?
A: The value was 6.60E-02 ± 1.40E-02 mGy/MBq.

Q: What about the “Projected human organ radiation absorbed dose: Small Intestine” value [2, 6] of the same molecule?
A: The value was 3.40E-01 ± 1.80E-02 mGy/MBq.

Q: What about the “Projected human organ radiation absorbed dose: Spleen” value [2, 6] of the same molecule?
A: The value was 8.50E-02 ± 1.80E-02 mGy/MBq.

Q: What about the “Projected human organ radiation absorbed dose: Stomach Wall” value [2, 6] of the same molecule?
A: Its value is 9.80E-02 ± 1.80E-02 mGy/MBq.

Q: And the “Projected human organ radiation absorbed dose: Testes” value [2, 6]?
A: The value was 8.60E-02 ± 1.60E-02 mGy/MBq.

Q: And the “Projected human organ radiation absorbed dose: Thymus” value [2, 6]?
A: Its value is 7.80E-02 ± 1.70E-02 mGy/MBq.

Q: What about the “Projected human organ radiation absorbed dose: Uterus” value [2, 6] of the same molecule?
A: The value was 1.50E-01 ± 1.80E-02 mGy/MBq.

Q: What about the “Projected human radiation absorbed dose: Total Body” value [2, 6] of the same molecule?
A: Its value is 1.00E-01 ± 1.60E-02 mGy/MBq.

Q: What about the “Projected human organ radiation absorbed dose: Adrenals” value ([2]; extrapolated from cynomolgus monkeys, adult male phantom) of the same molecule?
A: The value was 8.50E-02 ± 1.80E-02 mGy/MBq.

Q: And the “Projected human organ radiation absorbed dose: Urinary Bladder Wall” value ([2]; extrapolated from cynomolgus monkeys, 4.8 hour voiding interval)?
A: The value was 6.20E-01 ± 4.10E-02 mGy/MBq.

Q: And the “Projected human organ radiation absorbed dose: LLI Wall” value ([2]; extrapolated from cynomolgus monkeys, lower large intestine)?
A: Its value is 2.80E+00 ± 1.80E-02 mGy/MBq.

Q: What about the “Projected human organ radiation absorbed dose: ULI Wall” value ([2]; extrapolated from cynomolgus monkeys, upper large intestine) of the same molecule?
A: Its value is 1.10E+00 ± 1.50E-02 mGy/MBq.

Q: And the “Projected human organ radiation absorbed dose: Thyroid” value ([2]; extrapolated from cynomolgus monkeys, without thyroid blockade)?
A: The value was 1.80E+01 ± 1.30E+01 mGy/MBq.

Q: And the “Therapeutic dose supported as safe for administration” value ([2]; human projection, dose-limiting organ lower large intestine)?
A: Its value is “up to 16.2 GBq”.

Q: What about the “Projected human radiation absorbed dose: all other organs” value ([2]; organs other than thyroid, large intestine and eyes) of the same molecule?
A: The value was 0.064-1.1 mGy/MBq.

Q: What about the “Administered activity needed to reach the lens TD5/5 of 10 Gy for cataracts” value [3] of the same molecule?
A: Its value is 7.7 GBq.

Q: And the “Administered activity needed to reach the retina TD5/5 of 45 Gy for retinopathy” value [3]?
A: The value was 20.8 GBq.

Q: What about the Tumor uptake (B16F10 xenografts; specific activity 55.5 GBq/mmol) of the same molecule?
A: Its Tumor uptake is 9.28 ± 2.24 %ID/g.

Q: And the Tumor uptake (B16F10 xenografts; specific activity 55.5 TBq/mmol)?
A: Its Tumor uptake is 10.17 ± 1.81 %ID/g.
